Experimental data taken from ChEMBL document CHEMBL3608239, “Identification and optimisation of a 4',5-bisthiazole series of selective phosphatidylinositol-3 kinase alpha inhibitors” (Bioorg Med Chem Lett, 2015).

Experiments:
[1] = Permeability of the compound from apical to basolateral side in human Caco2 cells; assay type: ADME, cell-based; conditions: Caco-2, read-out: permeability
[2] = Permeability of the compound from basolateral to apical side in human Caco2 cells; assay type: ADME, cell-based; conditions: Caco-2, read-out: permeability
[3] = Plasma concentration in athymic nude mouse at 10 mg/kg, iv after 2 hrs; assay type: ADME, organism-based
Method in brief: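 Female athymic nude mice, conscious, with free access to food, given a bolus intravenous dose of 10 mg kg-1. Plasma levels measured 1 and 2 h after dosing.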

[4] = Oral bioavailability in Sprague-Dawley rat at 3 mg/kg; assay type: ADME, organism-based; conditions: in vivo
Method in brief: (§1)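 Female Sprague-Dawley rats, conscious, permanently cannulated, with free access to food. Dosed 1.0 mg kg-1 intravenously or 3.0 mg kg-1 orally as a suspension. Blood levels followed from 5 min to 48 h after dosing.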

Rattus norvegicus = assay: Volume of distribution in Sprague-Dawley rat at 3 mg/kg, po; assay type: ADME, organism-based; conditions: in vivo; method in brief: as §1

Cc1nc(NC(=O)N2CCC[C@H]2C(N)=O)sc1-c1ccc(S(C)(=O)=O)c(F)c1
Papp A→B [1]: 1.4 ×10⁻⁶ cm/s | Papp B→A [2]: 7.7 ×10⁻⁶ cm/s

Cc1nc(NC(=O)N2CCC[C@@]2(C)C(N)=O)sc1-c1csc(C(C)(C)C)n1
Papp A→B [1]: 14.5 ×10⁻⁶ cm/s | concentration at 2 h [3]: < 50 nM | Papp B→A [2]: 17.4 ×10⁻⁶ cm/s

Cc1nc(NC(=O)N2CC[C@H](C)[C@H]2C(N)=O)sc1-c1csc(C(C)(C)C)n1
Papp A→B [1]: 11.1 ×10⁻⁶ cm/s | Papp B→A [2]: 17.4 ×10⁻⁶ cm/s

Cc1nc(NC(=O)N2CC[C@H](O)[C@H]2C(N)=O)sc1-c1csc(C(C)(C)C)n1
Papp A→B [1]: 0.9 ×10⁻⁶ cm/s | Papp B→A [2]: 12.4 ×10⁻⁶ cm/s

Cc1nc(NC(=O)N2C[C@H](F)C[C@H]2C(N)=O)sc1-c1csc(C(C)(C)C)n1
Papp A→B [1]: 5.5 ×10⁻⁶ cm/s | Papp B→A [2]: 20.7 ×10⁻⁶ cm/s

Cc1nc(NC(=O)N2C[C@H](O)C[C@H]2C(N)=O)sc1-c1csc(C(C)(C)C)n1
Papp A→B [1]: 0.7 ×10⁻⁶ cm/s | Papp B→A [2]: 8.4 ×10⁻⁶ cm/s

Cc1nc(NC(=O)N2C[C@@H](O)C[C@H]2C(N)=O)sc1-c1csc(C(C)(C)C)n1
Papp A→B [1]: 1.2 ×10⁻⁶ cm/s | Papp B→A [2]: 20.8 ×10⁻⁶ cm/s

Cc1nc(NC(=O)N2C[C@H](N(C)C)C[C@H]2C(N)=O)sc1-c1csc(C2(C)CC2)n1
bioavailability [4]: 59% | Vd (Rattus norvegicus): 3.3 L/kg
